Assay outcomes: PubChem, Broad Institute
Cneo AK release – Cryptococcus neoformans lysis via adenylate kinase release; C. neoformans lysis, adenylate kinase release luminescence, 4 h; normalised: neutral wells 0, clomiphene wells 100; lysis activity, % at 15 µM; 360,000 compounds, 0.2% hits;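 active = mean lysis activity across replicates of at least 80%, whatever share of replicates individually reach that level; inactive = mean lysis activity below 80%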
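Material: C. neoformans cells | Amount: Yeast cell density of 5 × 10^6 cells/mL | Medium: Fresh YPD growth medium | Dosing: Single dose | Times: Static 4 h at 37 °C with compound, 1 h detection | Detection: AK luminescence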
Wnt act – Wnt/beta-catenin pathway activation; activation, % at 9.35 µM; Wnt/beta-catenin reporter cell assay, activator, plate reader; 300,000 compounds, 1.2% hits; AID 743398; in the data active = activation above about 30%, passing the limit was not always enough; inconclusive = no clear call, values can overlap the other calls
PGC1a acetyl inh – PGC1a acetylation modulation, inhibitor mode; U2OS PGC1a acetylation, AlphaScreen anti-acetyl-lysine; with virally co-expressed GCN5 acetyltransferase; inhibition, % at 15.6 µM; 350,000 compounds, 0.17% hits;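 active = every replicate shows inhibition of at least 40%; inconclusive = mean inhibition at least 40% but some replicate below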
MITF TRPM1 HTS – activators of MITF-driven TRPM1 promoter activity in SK-MEL-5 cells; activation, % at 12.5 µM; SK-MEL-5 TRPM1-promoter luciferase, 24 h; % of positive control, neutral wells = 0; 300,000 compounds, 0.75% hits; AID 588334;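 active = mean activation of at least 80% with every replicate also reaching 80%; inconclusive = mean reaches 80% but some replicate falls short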
Numbers stand for hits; n = inactive; u = inconclusive; x = no result shown. Rows were chosen to be rich in hits. Some 1.5% of all compounds tested hit in one or more screens of this group.

SMILES	Cneo AK release	Wnt act	PGC1a acetyl inh	MITF TRPM1 HTS
O=C(C[C@@H]1CC[C@@H](NS(=O)(=O)c2ccccc2)[C@H](CO)O1)NCc1ccccc1F	n	x	x	x
C[C@H](CO)N1C[C@H](C)[C@H](CN(C)S(=O)(=O)c2ccc(F)cc2)Oc2ccc(NC(=O)Nc3ccc4c(c3)OCO4)cc2CC1=O	x	x	n	x
Cc1nc(C)c(-c2csc(Nc3ccc(F)cc3)n2)s1	x	34	x	n
COc1cccc(NC(=O)c2ccccc2)c1	n	n	x	104
C[C@@H]1CN([C@H](C)CO)C(=O)c2cc(NS(=O)(=O)c3ccc(Cl)cc3)ccc2O[C@@H](C)CCCCO[C@@H]1CN(C)C(=O)CCC(F)(F)F	n	x	n	x
C[C@H](CO)N1C[C@H](C)[C@@H](CN(C)Cc2ccc3c(c2)OCO3)OCc2cn(nn2)CCCC1=O	n	x	n	x
COc1ccccc1-c1nn2c(-c3ccco3)nnc2s1	n	n	n	134.2
CC(C)Cc1nc2oc3c(NCC4CCCO4)ncnc3c2c2c1CCC2 (configuration not stated)	n	x	n	n
CCOc1ccccc1NC(=O)CN1C(=O)C(C)SC(C)C1=O (configuration not stated)	x	39	n	n
Cc1cc(C2=NNC(=NCCc3ccccc3)SC2)c(C)n1-c1c(C)n(C)n(-c2ccccc2)c1=O	n	n	62.9	n
Cc1ccc2c(c1)sc1nc(=O)n(-c3ccc(Cl)cc3)c(=O)n12	n	x	n	x
CC(C)NC(=O)N1CC2(C1)[C@H](c1ccccc1)[C@@H](CO)N2C(=O)c1ccccn1	x	x	n	x
c1ccc2nc3c(nc2c1)[nH]c1ccccc13	n	93	x	n
CC(=O)N[C@H]1CC[C@H](CCNC(=O)C2CCC2)O[C@@H]1CO	101	x	n	x
O=C(CCNC(=O)c1ccc(Cl)cc1)Nc1ccc(S(=O)(=O)N2CCOCC2)cc1	n	n	n	n
COc1ccc(OCc2cc(C(=O)N3CCCCCC3)no2)c(Cl)c1	n	n	n	u
CSc1ccccc1OCc1cc(C(=O)N(C)Cc2ccc3nsnc3c2)no1	n	35	n	n
O=C(/C=C/c1ccccc1Cl)Nc1ccc2c(c1)C(=O)NC2=O	n	n	n	x
COc1ccc(NC(=O)Cc2ccccc2)cc1	n	36.0	n	n
O=[N+]([O-])c1ccc(-c2cn3ccccc3n2)cc1	n	34.5	n	x
O=C(c1cccnc1)N1C[C@H]2[C@@H](c3ccccc31)[C@@H](CO)N2C(=O)Nc1cccc(F)c1	n	x	n	x
COc1ccc(C(=O)NC2=NCCS2)cc1	x	35.5	x	n
CCOC(=O)c1c(C)oc2c1c(C(c1ccccc1)N1CCOCC1)c(O)c1ccccc12 (configuration not stated)	n	40.2	x	n
Oc1ccc(/C=C/c2cc(O)cc(O)c2)cc1	n	n	n	104.2
CCS(=O)(=O)Nc1ccc2c(c1)C(=O)N(C)C[C@H](OC)[C@H](C)CN(C)[C@H](C)CO2	n	x	n	x
SMILES	Cneo AK release	Wnt act	PGC1a acetyl inh	MITF TRPM1 HTS
C[C@H](CO)N1C[C@H](C)[C@@H](CN(C)S(=O)(=O)c2ccc(Cl)cc2)Oc2ccc(NC(=O)CCCN(C)C)cc2C1=O	n	x	n	x
CCNC(=O)Nc1ccc2c(c1)C(=O)N(C)[C@@H]1CC[C@@H](CC(=O)N[C@@H](C)c3ccccc3)O[C@@H]1CO2	n	x	x	x
Cc1ccc(-c2csc(NC(=O)c3ccc(Br)cc3)c2C(=O)O)cc1	x	n	x	106.3
C[C@H](CO)N1C[C@H](C)[C@H](CN(C)Cc2ccc(C(=O)Nc3ccccc3N)cc2)Oc2ccc(NC(=O)Cc3ccccc3)cc2CC1=O	x	x	n	x
Cc1cc2nc(-c3ccc[nH]c3=O)n(Cc3cccc(F)c3)c2cc1C	n	n	n	n
C[C@H](NC(=O)C[C@H]1CC[C@H](NC(=O)c2cccnc2)[C@@H](CO)O1)c1ccccc1	n	x	n	x
Cc1ccn2cc(-c3ccc4c(c3)NC(=O)CO4)nc2c1	x	n	n	103
C[C@@H]1CN([C@H](C)CO)C(=O)c2cc(C#CC3(O)CCCC3)cnc2O[C@H]1CN(C)S(=O)(=O)c1ccccc1	n	x	n	x
Cc1ccc(-c2cnc3c(c2)C(=O)N([C@H](C)CO)C[C@@H](C)[C@H](CN(C)C(=O)c2cccc(F)c2)O3)cc1	n	x	n	x
CCNC(=O)Nc1ccc2c(c1)C(=O)N(C)[C@H]1CC[C@@H](CC(=O)N[C@H](C)c3ccccc3)O[C@H]1CO2	n	x	x	x
COc1ccc(OCc2cc(C(=O)N3CCOCC3)no2)c(Cl)c1	n	33.9	n	u
CNC(=O)C[C@H]1CC[C@H]2[C@@H](COc3ccc(NC(=O)c4cccc(F)c4)cc3C(=O)N2C)O1	n	x	n	x
CN1C(=O)c2cc(NS(C)(=O)=O)ccc2OC[C@@H]2O[C@@H](CC(=O)O)CC[C@@H]21	90	x	n	x
CCOC(=O)c1sc2nc(C)nc(NCc3ccccc3OC)c2c1C	n	n	63	n
C[C@H](CO)N1C[C@H](C)[C@H](CN(C)Cc2ccc3c(c2)OCO3)Oc2ccc(NC(=O)NC3CCCCC3)cc2CC1=O	n	x	n	x
Cc1noc(C)c1NC(=O)Nc1ccc2c(c1)C(=O)N([C@@H](C)CO)C[C@H](C)[C@H](CN(C)S(=O)(=O)c1cn(C)cn1)O2	n	x	n	x
C[C@@H]1CN([C@@H](C)CO)C(=O)c2cc(NC(=O)Nc3ccccc3)ccc2O[C@@H]1CN(C)S(=O)(=O)c1ccccc1	n	x	n	x
Oc1ccc(-c2cnc3ccccc3n2)cc1	x	52.6	x	u
COC(=O)N(C)C[C@H]1OCc2cn(nn2)CCCC(=O)N([C@H](C)CO)C[C@@H]1C	100	n	n	x
CCc1cc2cc(C(=O)Nc3ccc(F)cc3)sc2s1	n	48.9	n	n
COc1cccc(C(=O)Nc2ccc3c(c2)C(=O)N(C)C[C@@H](OC)[C@H](C)CN(C)[C@@H](C)CO3)c1	n	x	n	x
CC(C)NC(=O)N(C)C[C@@H]1Oc2ccc(NC(=O)CCCCCC(=O)Nc3ccccc3N)cc2C(=O)N([C@H](C)CO)C[C@H]1C	x	x	n	x
Nc1nc(Nc2ccccc2)nc2ccccc12	n	41	n	x
CN1[C@@H]2Cn3c(ccc(/C=C/c4ccccc4)c3=O)[C@H]1[C@@H](C(=O)NC1CCCC1)[C@@H]2CO	x	x	n	x
CN(C)C(=O)c1cccc(-c2ccc(C3[C@@H]4CN(Cc5nccs5)C[C@H]3N4)cc2)c1 (some centres not stated)	x	x	n	x
SMILES	Cneo AK release	Wnt act	PGC1a acetyl inh	MITF TRPM1 HTS
C=C(C)CSc1nnc([C@@H]2CCCN2)o1	x	n	x	n
CCOC(=O)c1sc(=NC(=O)c2cccs2)n(C)c1C	n	39.4	n	n
Cc1noc(C)c1S(=O)(=O)Nc1ccc2c(c1)C(=O)N([C@@H](C)CO)C[C@@H](C)[C@H](CN(C)C(=O)CCC(F)(F)F)OCCCC[C@H](C)O2	n	x	n	x
Cc1ccc(NC(=O)c2cnc3ccccc3n2)cc1C	x	42.4	n	x
C[C@@H]1CN([C@@H](C)CO)C(=O)c2cc(NC(=O)Cn3cnnn3)ccc2O[C@@H]1CN(C)Cc1ccc2c(c1)OCO2	n	x	n	x
COc1cc(CNc2ccc(N3CCN(C(C)=O)CC3)cc2)ccc1OCc1ccccc1	x	40.0	n	n
CCOc1ccc(/C=C2\CCC(C3CCCC3)C2=O)cc1 (configuration not stated)	n	u	n	122.8
